The source of these data is ChEMBL document CHEMBL1221298, “InCl3 mediated one-pot multicomponent synthesis, anti-microbial, antioxidant and anticancer evaluation of 3-pyranyl indole derivatives” (Bioorg Med Chem Lett, 2010).

In brackets after ≈: the same amount, converted by molar mass.

Holding throughout (type): functional
The subject of test [1] is Staphylococcus aureus. Kind of test: microbe, parasite or virus in culture. The note with it: ATCC 9144, 24 h, read-out: IZ.
Test [2] concerns Bacillus cereus. As to the kind of experiment: Antimicrobial activity against Bacillus cereus ATCC 11778 at 100 ug/ml after 24 hrs by paper disk diffusion method. The note with it: ATCC 11778, 24 h, read-out: IZ.
Test [3] deals with Escherichia coli. As to the kind of experiment: microbe, parasite or virus in culture. The note with it: ATCC 25922, 24 h, read-out: IZ.
The test system of test [4] is Klebsiella pneumoniae. Kind of test: microbe, parasite or virus in culture. As to conditions: ATCC 11298, 24 h, read-out: IZ.
For test [5], the system named is Staphylococcus aureus. As to the kind of experiment: microbe, parasite or virus in culture. As to conditions: ATCC 9144, 24 h.
Test [6] relates to Bacillus cereus. As to the kind of experiment: microbe, parasite or virus in culture. The note with it: ATCC 11778, 24 h.
Test [7] has as its system Escherichia coli. Kind of test: microbe, parasite or virus in culture. The note with it: ATCC 25922, 24 h.
The test system of test [8] is Klebsiella pneumoniae. As to the kind of experiment: microbe, parasite or virus in culture. The note with it: ATCC 11298, 24 h.
In test [9] the test system is Radical scavenging activity. As to the kind of experiment: Antioxidant activity assessed as DPPH radical scavenging activity at 50 ug/ml. As to conditions: at 50 µg/mL. The essentials:
(§1)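 Each test sample was mixed with 1 ml DPPH in methanol, incubated at 37 °C for 30 min, and read spectrophotometrically at 517 nm with a blank reading. Scavenging % was expressed as the absorbance decrease at 517 nm relative to DPPH solution without test sample.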

Test [10] has as its system Radical scavenging activity. Kind of test: Antioxidant activity assessed as DPPH radical scavenging activity at 100 ug/ml. The note with it: at 100 µg/mL. The essentials: as §1
In test [11] the test system is Radical scavenging activity. Kind of test: Antioxidant activity assessed as DPPH radical scavenging activity at 200 ug/ml. As to conditions: at 200 µg/mL. The method, boiled down:
as §1

For test [12], the system named is Radical scavenging activity. As to the kind of experiment: Antioxidant activity assessed as DPPH radical scavenging activity at 400 ug/ml. The note with it: at 400 µg/mL. The method, boiled down:
as §1

Test [13] concerns Radical scavenging activity. As to the kind of experiment: Antioxidant activity assessed as DPPH radical scavenging activity. The method, boiled down:
as §1

Test [14] in a line: Antioxidant activity assessed as ABTS radical scavenging activity at 50 ug/ml. The note with it: at 50 µg/mL. The essentials:
(§2)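 Test samples at 50, 100, 200 and 400 ug/ml were each mixed with 1 ml of freshly prepared ABTS radical cation solution, adjusted to absorbance 0.7–0.9 at 734 nm. Mixtures reacted 2 h in the dark, then absorbance was read at 734 nm against a blank. Scavenging % was taken as the absorbance decrease relative to ABTS solution without test sample.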

A short description of test [15]: Antioxidant activity assessed as ABTS radical scavenging activity at 100 ug/ml. As to conditions: at 100 µg/mL. The essentials: as §2
The nature of test [16]: Antioxidant activity assessed as ABTS radical scavenging activity at 200 ug/ml. The note with it: at 200 µg/mL. The essentials:
as §2

Test [17] in a line: Antioxidant activity assessed as ABTS radical scavenging activity at 400 ug/ml. As to conditions: at 400 µg/mL. The essentials:
as §2

A short description of test [18]: Antioxidant activity assessed as ABTS radical scavenging activity. The method, boiled down:
as §2

Take `N#CC1=C(N)OC(c2c[nH]c3ccccc23)=C(C#N)C1c1ccccc1Cl` (configuration not stated): the zone of inhibition at 100 µg/mL turned out to be 24 mm with Staphylococcus aureus [1], 17 mm in the test on Bacillus cereus [2], 21 mm in the test with Escherichia coli [3] and 20 mm with Klebsiella pneumoniae [4]. Moreover, the MIC in the test with Staphylococcus aureus [5] came out at 12.4 µg/mL (≈ 33.3 µM); against Bacillus cereus [6], 16.4 µg/mL (≈ 44 µM); against Escherichia coli [7], 16.5 µg/mL (≈ 44.3 µM); with Klebsiella pneumoniae [8], 16.1 µg/mL (≈ 43.2 µM). Moreover, the Activity in [9] was 27.9%; in [10], 34%; in [11] it was 39.6%; in [12], 45.7%; in test [14], 8.5%; in [15], 10.4%. Also, the Activity in test [16] worked out at 14.5%; in [17], 21.4%. For the same compound, the results for the IC50 in [13] and in test [18] were 467.49 µg/mL (≈ 1250 µM) and over 1000 µg/mL, respectively.
Take `N#CC1=C(N)OC(c2c[nH]c3ccccc23)=C(C#N)C1c1cc(Br)c2c(c1)OCO2` (configuration not stated): the zone of inhibition at 100 µg/mL in the test on Staphylococcus aureus [1] was found to be 19 mm; in the test with Bacillus cereus [2], 13 mm; in the test with Escherichia coli [3], 17 mm; with Klebsiella pneumoniae [4], 16 mm. Moreover, the MIC against Staphylococcus aureus [5] was 23.5 µg/mL (≈ 50.9 µM); in the test on Bacillus cereus [6], 28.7 µg/mL (≈ 62.2 µM); in the test with Escherichia coli [7], 27.3 µg/mL (≈ 59.2 µM); in the test on Klebsiella pneumoniae [8] it was 24.8 µg/mL (≈ 53.8 µM). For the same compound, the Activity in test [9] was 20.3%; in test [10] it was 23.8%; in test [11] it was 25.8%; in test [12] it was 22.8%; in test [14] it was 5.7%; in test [15], 6.4%. The Activity in test [16] was determined as 10%; in test [17] it was 12.5%. Also, the IC50 is 1779.24 µg/mL (≈ 3860 µM) in test [13] and over 1000 µg/mL in [18].
Consider `N#CC1=C(N)OC(c2c[nH]c3ccccc23)=C(C#N)C1c1ccccc1` (configuration not stated), for which the zone of inhibition at 100 µg/mL in the test with Staphylococcus aureus [1] is 22 mm; in the test on Bacillus cereus [2], 16 mm; with Escherichia coli [3] it was 18 mm; with Klebsiella pneumoniae [4] it was 18 mm. Moreover, the MIC was 15.2 µg/mL (≈ 44.9 µM) against Staphylococcus aureus [5], 18.5 µg/mL (≈ 54.7 µM) with Bacillus cereus [6], 19.6 µg/mL (≈ 57.9 µM) against Escherichia coli [7] and 20.2 µg/mL (≈ 59.7 µM) in the test on Klebsiella pneumoniae [8]. In addition, the Activity in test [9] is 38%; in test [10], 46%; in [11], 49.7%; in [12] it was 51.2%; in test [14], 14.4%; in test [15], 19.3%. The Activity turned out to be 24.5% in [16] and 26.7% in test [17]. Moreover, the figures for the IC50 in [13] and in [18] were 308.2 µg/mL (≈ 911 µM) and 993.66 µg/mL (≈ 2940 µM), respectively.
Turning to `COc1cc(Br)c(C2C(C#N)=C(N)OC(c3c[nH]c4ccccc34)=C2C#N)cc1OC` (configuration not stated), the zone of inhibition at 100 µg/mL with Staphylococcus aureus [1] is 20 mm; in the test with Bacillus cereus [2], 14 mm; with Escherichia coli [3], 16 mm; in the test on Klebsiella pneumoniae [4] it was 19 mm. Also, the MIC in the test on Staphylococcus aureus [5] is 21 µg/mL (≈ 44 µM); against Bacillus cereus [6] it was 24.5 µg/mL (≈ 51.3 µM); in the test with Escherichia coli [7] it was 29.5 µg/mL (≈ 61.8 µM); with Klebsiella pneumoniae [8], 33.4 µg/mL (≈ 70 µM). In addition, the Activity in test [9] worked out at 51.7%; in test [10], 53.8%; in test [11], 57.3%; in [12], 64.4%; in test [14] it was 18.5%; in [15], 20.5%. Besides, the Activity in [16] amounted to 24.2%; in [17], 26.7%. Besides, the IC50 in test [13] was under 50 µg/mL; in test [18], 880.3 µg/mL (≈ 1840 µM).
